A short description of series [1]: Toxicity in Swiss mouse assessed as change in behavior at 0.3 mg/kg, ip administered once daily for 10 days measured during compound dosing. In kind it is organism-based. The conditions noted are these: in vivo, 240 h.
Series [2] can be described thus: Toxicity in Swiss mouse assessed as change in body weight at 0.3 mg/kg, ip administered once daily for 10 days measured during compound dosing. The format is organism-based. The settings on record: in vivo, 240 h.
The nature of series [3]: Cytotoxicity against human SH-SY5Y cells assessed as cell viability at 50 uM measured after 24 hrs by MTS assay relative to control. In kind it is cell-based. The settings on record: read-out: Activity. The procedure, abridged: (§1)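 SH-SY5Y human neuroblastoma cells grown in Advanced DMEM with 10% FBS at 37 °C, 5% CO2, and switched to serum-depleted medium before treatment. Compounds (20 mM DMSO stocks) were applied at 5, 10 or 50 μM for 24 h. Viability read by MTS assay.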

Series [4] concerns Mus musculus. The experiment in a line: Ex vivo inhibition of MAOB in ip dosed Swiss mouse brain homogenates measured after 30 mins using benzylamine as substrate by amplex red reagent-based horseradish peroxidase-coupled fluorescence assay. The conditions noted are these: 0.5 h. In kind it is functional.
Series [5] in a line: Chemical stability of the compound in D2O measured incubated for >1 year at room temperature under dark condition by NMR analysis. In kind it is physicochemical.
Series [6] relates to Mus musculus. In words: Ex vivo inhibition of MAOB in Swiss mouse brain homogenates assessed as residual activity at 0.3 mg/kg, ip measured after 30 mins using benzylamine as substrate by amplex red reagent-based horseradish peroxidase-coupled fluorescence assay relative to control. In kind it is functional.
The test system of series [7] is SH-SY5Y. In words: Cytotoxicity against human SH-SY5Y cells assessed as reduction in cell viability at 5 to 10 uM measured after 24 hrs by MTS assay. The format is cell-based. The essentials:
as §1

For series [8], the system named is Mus musculus. In words: Ex vivo inhibition of MAOB in Swiss mouse brain homogenates assessed as residual activity at 30 mg/kg, po administered via gavage measured after 90 mins using benzylamine as substrate by amplex red reagent-based horseradish peroxidase-coupled fluorescence assay relative to control. In kind it is functional.
Series [9] has as its system Mus musculus. The experiment in a line: Ex vivo inhibition of MAOB in Swiss mouse brain homogenates assessed as residual activity at 0.3 mg/kg, ip administered once daily for 10 days measured 30 mins post-last dose using benzylamine as substrate by amplex red reagent-based horseradish peroxidase-coupled fluorescence assay relative to control. The format is functional.

Series [10] concerns Mus musculus. The experiment in a line: Ex vivo inhibition of MAOB in Swiss mouse brain homogenates assessed as residual activity at 60 mg/kg, ip measured after 30 mins using benzylamine as substrate by amplex red reagent-based horseradish peroxidase-coupled fluorescence assay relative to control. In kind it is functional. The essentials: (§2)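 Male Swiss mice (n = 3 per group) received 60 mg/kg ip in 0.9% saline, or saline alone, 30 min before brain homogenate preparation. […] Residual activity reported as mean ± SD, n = 1 in triplicate.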

Series [11] deals with Mus musculus. In words: Ex vivo inhibition of MAOA/MAOB in Swiss mouse brain homogenates assessed as residual activity at 60 mg/kg, ip measured after 30 mins using p-tyramine as substrate by amplex red reagent-based horseradish peroxidase-coupled fluorescence assay relative to control. The format is functional. The essentials: as §2
Series [12] has as its system Mus musculus. The experiment in a line: Effect on spontaneous locomotor activity in Swiss mouse assessed as change in number of light beam crossings at >10 mg/kg, ip measured after 30 mins and monitored for 5 mins. The format is ADME, organism-based. The settings on record: in vivo. The essentials: (§3)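 Male Swiss mice given single ip doses of ≥10 mg/kg in 0.9% saline, tested 30 min later in the hole-board test combined with spontaneous locomotor activity recording.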

For series [13], the system named is Mus musculus. In words: Effect on spontaneous locomotor activity in Swiss mouse assessed as change in number of light beam crossings at 0.3 mg/kg, ip administered […] and monitored for 5 mins. The conditions noted are these: in vivo. In kind it is ADME, organism-based.
The target of series [14] is T1, Amine oxidase [flavin-containing] B (Mus musculus, UniProt Q8BW75).
T1 sequence (Q8BW75 whole entry): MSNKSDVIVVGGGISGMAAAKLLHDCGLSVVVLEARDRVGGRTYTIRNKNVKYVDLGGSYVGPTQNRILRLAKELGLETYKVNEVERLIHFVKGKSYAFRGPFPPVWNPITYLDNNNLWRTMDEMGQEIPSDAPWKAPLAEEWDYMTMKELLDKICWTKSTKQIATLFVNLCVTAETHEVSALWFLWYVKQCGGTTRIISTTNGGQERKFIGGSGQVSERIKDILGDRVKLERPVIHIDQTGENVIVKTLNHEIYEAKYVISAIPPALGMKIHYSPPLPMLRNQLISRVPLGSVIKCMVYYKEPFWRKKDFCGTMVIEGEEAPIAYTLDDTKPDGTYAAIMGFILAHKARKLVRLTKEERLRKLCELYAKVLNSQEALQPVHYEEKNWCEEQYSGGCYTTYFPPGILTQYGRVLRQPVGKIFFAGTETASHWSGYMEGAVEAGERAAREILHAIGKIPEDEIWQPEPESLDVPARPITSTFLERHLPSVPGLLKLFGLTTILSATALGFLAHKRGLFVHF
In words: Inhibition of MAOB in Swiss mouse brain homogenates assessed as residual activity at 50 uM using benzylamine as substrate preincubated for 10 mins followed by substrate addition by amplex red reagent-based horseradish peroxidase-coupled fluorescence assay relative to control. The format is tissue-based. The conditions noted are these: read-out: Activity.

In series [15] the test system is Mus musculus. In words: Effect on behavioral changes in Swiss mouse at 0.3 mg/kg, ip administered […] and monitored for 5 mins by hole-board test. In kind it is ADME, organism-based. The settings on record: in vivo.
Series [16] concerns Mus musculus. The experiment in a line: Effect on behavioral changes in Swiss mouse at >10 mg/kg, ip measured after 30 mins and monitored for 5 mins by hole-board test. The format is ADME, organism-based. The conditions noted are these: in vivo. The procedure, abridged:
as §3

SMILES strings stand for the structures.

For `C#CCN1CCC(CCc2ccc(C(F)(F)F)cc2)CC1.Cl`, the Activity result is reported as “Non-Toxic” in series [1]; “Non-Toxic” in series [2]; 83.4% in [6]; “Non-Toxic” in series [7]; 30.5% in series [8]; 28.3% in [9]. Moreover, the Activity in series [10] is given as 24.3%; in [11], 77.2%; in series [12], “Toxic”; in series [13], “Toxic”; in [15], “Toxic”; in series [16], “Toxic”. Besides, in series [3], the viability at 24 h, 50 µM was > 80%. In series [4], this compound gave an ED50 of 1.38 mg/kg. Moreover, the Stability entry in series [5] is reported as “Stable”. The activity at 50 µM in [14] was -7.7%.

These data come from ChEMBL document CHEMBL4321878, “Stereoselective Activity of 1-Propargyl-4-styrylpiperidine-like Analogues That Can Discriminate between Monoamine Oxidase Isoforms A and B” (J Med Chem, 2020).
